Measurements reported in ChEMBL document CHEMBL3616459, “Antimicrobial peptides with potential for biofilm eradication: synthesis and structure activity relationship studies of battacin peptides” (J Med Chem, 2015).
In brackets after ≈: the same amount, converted by molar mass. Activity calls are given as the source filed them. The calls are words filed in the database; no cut-off is given here. Non-standard residues stand in square brackets, D forms with d. Residues, ends and D or L forms follow the SMILES beside them. ξ: configuration not given here. *: point of attachment. Hexanoyl(4ξ-Me) = CCC(C)CCC(=O)*; dDab = NCC[C@@H](N)C(=O)O; Dab = NCC[C@H](N)C(=O)O

How the values were obtained:
Erwinia amylovora [1] = assay: Antimicrobial activity against Erwinia amylovora 1501 after 24 hrs by spectrophotometry; assay type: functional; conditions: Erwinia amylovora, 1501, 24 h
In short: (§1)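 Broth microdilution in Luria broth. Overnight culture from a single colony, grown at 28 °C (Ea1501, Psa) or 37 °C (E. coli, S. aureus), adjusted to OD600 0.6. Peptide dissolved in LB with 0.5% acetic acid as a dilution series; 50 μL peptide plus 50 μL culture per well, triplicates.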

Erwinia amylovora [2] = assay: Antimicrobial activity against streptomycin-resistant Erwinia amylovora after 24 hrs by spectrophotometry; assay type: functional
In short: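 Broth microdilution in Luria broth; overnight culture grown at 28 °C, adjusted to OD600 0.6, mixed 1:1 with a dilution series of peptide prepared in LB containing 0.5% acetic acid. Three replicates per concentration.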

Escherichia coli [3] = assay: Antimicrobial activity against Escherichia coli after 24 hrs by spectrophotometry; assay type: functional; in short: as §1
Pseudomonas aeruginosa [4] = assay: Antimicrobial activity against Pseudomonas aeruginosa after 24 hrs by spectrophotometry; assay type: functional
Staphylococcus aureus [5] = assay: Antimicrobial activity against Staphylococcus aureus after 24 hrs by spectrophotometry; assay type: functional; in short: as §1
Staphylococcus aureus [6] = assay: Ratio of gentamycin MIC to compound MIC for Staphylococcus aureus after 24 hrs by spectrophotometry; assay type: functional
Erwinia amylovora [7] = assay: Bactericidal activity against Erwinia amylovora 1501 by time-kill assay; assay type: functional, organism-based
In short: (§2)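 Time-kill assay. Overnight culture diluted in LB to mid-log phase, 10^5–10^8 CFU/mL; 100 μL added to 10 mL peptide in LB at 1×, 2×, 4× and 20× MIC. Incubated with shaking at 100 rpm, at 28 °C (Ea1501, Psa) or 37 °C (E. coli, P. aeruginosa, S. aureus). Samples at 0, 0.5, 1, 3, 6, 9 and 24 h serially diluted in 0.9% saline and plated; colonies counted after 24 h. Run in duplicate. Bactericidal means ≥2-log10 CFU/mL drop versus the no-antibiotic control.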

Escherichia coli [8] = assay: Bactericidal activity against Escherichia coli by time-kill assay; assay type: functional, organism-based; in short: as §2
Pseudomonas syringae [9] = assay: Bactericidal activity against Pseudomonas syringae pv. actinidiae 16027 by time-kill assay; assay type: functional, organism-based; in short: as §2
Pseudomonas aeruginosa [10] = assay: Bactericidal activity against Pseudomonas aeruginosa by time-kill assay; assay type: functional, organism-based; in short: as §2
Staphylococcus aureus [11] = assay: Bactericidal activity against Staphylococcus aureus by time-kill assay; assay type: functional, organism-based; in short: as §2
Escherichia coli [12] = assay: Bactericidal activity against Escherichia coli assessed as reduction in bacterial count at 20 times MIC up to 3 hrs by time-kill assay relative to control; assay type: functional; in short: as §2
Erwinia amylovora [13] = assay: Bactericidal activity against Erwinia amylovora 1501 at MIC […] by time-kill assay; assay type: functional, organism-based
Pseudomonas syringae [14] = assay: Bactericidal activity against Pseudomonas syringae pv. actinidiae 16027 at 20 times MIC up to 1 hr by time-kill assay; assay type: functional, organism-based; in short: as §2
Pseudomonas syringae [15] = assay: Bactericidal activity against Pseudomonas syringae pv. actinidiae 16027 at 4 times MIC up to 6 hrs by time-kill assay; assay type: functional, organism-based; in short: as §2
Pseudomonas syringae [16] = assay: Bactericidal activity against Pseudomonas syringae pv. actinidiae 16027 at 1 to 2 times MIC after 9 hrs by time-kill assay; assay type: functional, organism-based; in short: as §2
Pseudomonas syringae [17] = assay: Bactericidal activity against Pseudomonas syringae pv. actinidiae 16027 at 1 to 20 times MIC after 24 hrs by time-kill assay; assay type: functional, organism-based; in short: as §2
Pseudomonas aeruginosa [18] = assay: Bactericidal activity against Pseudomonas aeruginosa assessed as reduction in bacterial count at 2 to 4 times MIC after 24 hrs by time-kill assay relative to control; assay type: functional; in short: as §2
Pseudomonas aeruginosa [19] = assay: Bactericidal activity against Pseudomonas aeruginosa at 20 times MIC after 9 hrs by time-kill assay relative to control; assay type: functional, organism-based; in short: as §2
Pseudomonas aeruginosa [20] = assay: Bactericidal activity against Pseudomonas aeruginosa at 20 times MIC after 24 hrs by time-kill assay relative to control; assay type: functional, organism-based; in short: as §2
Staphylococcus aureus [21] = assay: Bactericidal activity against Staphylococcus aureus at 1 to 2 times MIC after 6 hrs by time-kill assay; assay type: functional, organism-based; in short: as §2
Staphylococcus aureus [22] = assay: Bactericidal activity against Staphylococcus aureus at 1 to 2 times MIC after 24 hrs by time-kill assay; assay type: functional, organism-based; in short: as §2
[23] = test system: Pseudomonas syringae pv. actinidiae; assay: Antimicrobial activity against Pseudomonas syringae pv. actinidiae 16027 preformed biofilms at 5 to 10 uM after 24 hrs; assay type: functional
In short: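 Psa16027 biofilms formed 48 h without peptide, then washed. 100 μL of peptide (1, 5 or 50 μM) in LB, or LB alone, added and incubated a further 24 h at 28 °C. Crystal violet staining followed, with A560 estimation of biofilm mass and microscopy.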

Staphylococcus aureus [24] = assay: Inhibition of Staphylococcus aureus biofilm formation at 10 to 25 uM after 48 hrs; assay type: functional, organism-based
In short: (§3)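 P. aeruginosa or S. aureus biofilms grown 48 h on coverslips in 12-well plates, with peptide added at inoculation at 5, 10, 25, 50 or 100 μM. Coverslips rinsed, dried at 50 °C and stained with BacLight (SYTO 9/propidium iodide) for 25 min in the dark at room temperature. Examined by fluorescence microscopy at 1000×.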

Pseudomonas aeruginosa [25] = assay: Inhibition of Pseudomonas aeruginosa biofilm formation at 10 to 50 uM after 48 hrs; assay type: functional, organism-based; in short: as §3
Pseudomonas aeruginosa [26] = assay: Antimicrobial activity against Pseudomonas aeruginosa preformed biofilms at 10 to 50 uM after 48 hrs; assay type: functional, organism-based
In short: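 Biofilms preformed 48 h without peptide, then washed. Peptide at 10, 50 or 100 μM in LB added and incubated a further 24 h at 37 °C. Live/dead BacLight staining on coverslips, then fluorescence microscopy at 1000×.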

Pseudomonas aeruginosa [27] = assay: Antimicrobial activity against Pseudomonas aeruginosa assessed as outer membrane permeability at 0.5 to 100 uM measured after 1 min by N-phenylnaphthylamine uptake assay; assay type: functional, organism-based
In short: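 Cells grown overnight in LB at 37 °C, then regrown to OD600 0.5, washed thrice and resuspended to OD600 0.5 in 10 mM phosphate buffer pH 7.0. Peptide (30 μL, 0.5–100 μM) added to 2.94 mL suspension, with NPN at 10 μM final. Fluorescence read at ex 350/em 420 nm, triplicate readings averaged.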

Pseudomonas aeruginosa [28] = assay: Antimicrobial activity against Pseudomonas aeruginosa assessed as perturbed cell membrane at 2 times MIC measured after 24 hrs by scanning electron microscopy; assay type: functional, organism-based
In short: (§4)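 Bacteria grown to OD600 0.3 in LB on glass slides for 24 h, then washed with 10 mM sodium phosphate pH 7.4. Treated 20 min with peptide in LB at twice the upper limit of its MIC, washed, and fixed in 4% glutaraldehyde 1 h. Dehydrated through graded ethanol, dried at 60 °C, platinum coated, and imaged by SEM at 10 kV.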

Staphylococcus aureus [29] = assay: Antimicrobial activity against Staphylococcus aureus assessed as perturbed cell membrane at 2 times MIC measured after 24 hrs by scanning electron microscopy; assay type: functional, organism-based; in short: as §4
Pseudomonas aeruginosa [30] = assay: Antimicrobial activity against Pseudomonas aeruginosa assessed as complete cell lysis at 2 times MIC […]; assay type: functional, organism-based
Staphylococcus aureus [31] = assay: Antimicrobial activity against Staphylococcus aureus assessed as complete cell lysis at 2 times MIC […]; assay type: functional, organism-based
Escherichia coli [32] = assay: Antimicrobial activity against Escherichia coli assessed as complete cell lysis at 2 times MIC measured after 24 hrs by scanning electron microscopy; assay type: functional, organism-based; in short: as §4
[33] = Hemolytic activity in mouse erythrocytes at 100 uM to 1 mM after 1 hr by spectrophotometry; assay type: ADME, cell-based, Erythrocyte; conditions: read-out: Activity
In short: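 100 μL peptide (1 μM–1 mM in Tris buffer) plus 100 μL cells, incubated 1 h at 37 °C, triplicates. After centrifugation, supernatant A540 read. Percent hemolysis calculated relative to buffer (0%) and 0.1% Triton X-100 (100%) controls.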

`CCC(C)CCC(=O)N[C@H](CCN)C(=O)N[C@@H](CCN)C(=O)N[C@@H](CCN)C(=O)N[C@@H](CC(C)C)C(=O)N[C@H](Cc1ccccc1)C(=O)N[C@@H](CCN)C(=O)N[C@@H](CCN)C(=O)N[C@@H](CC(C)C)C(N)=O` (stereo partly drawn) ({Hexanoyl(4ξ-Me)}-[dDab][Dab][Dab]L[dF][Dab][Dab]L-NH2) gave an MIC (Erwinia amylovora [1]) of 2.5 µM (≈ 2.51 µg/mL), an MIC (Erwinia amylovora [2]) of 5 µM (≈ 5.02 µg/mL) and an MIC (Escherichia coli [3]) of 2.5 µM (≈ 2.51 µg/mL). For the same compound, the MIC (Pseudomonas aeruginosa [4]) was 1 µM (≈ 1 µg/mL), the MIC (Staphylococcus aureus [5]) was 1 µM (≈ 1 µg/mL) and the Ratio (Staphylococcus aureus [6]) was 2. The Activity (Erwinia amylovora [7]) was “Dose-dependent effect”, the Activity (Escherichia coli [8]) was “Dose-dependent effect” and the Activity (Pseudomonas syringae [9]) was “Dose-dependent effect”. The Activity (Pseudomonas aeruginosa [10]) was “Dose-dependent effect”, the Activity (Staphylococcus aureus [11]) was “Dose-dependent effect” and the Activity (Escherichia coli [12]) was greater than 3 deltalog10CFU/ml. The Activity (Erwinia amylovora [13]) was “inactive”, the Activity (Pseudomonas syringae [14]) was “Active” and the Activity (Pseudomonas syringae [15]) was “Active”. The Activity (Pseudomonas syringae [16]) was “Active”, the Activity (Pseudomonas syringae [17]) was “inactive” and the Activity (Pseudomonas aeruginosa [18]) was greater than 2 deltalog10CFU/ml. The Activity (Pseudomonas aeruginosa [19]) was “Active”, the Activity (Pseudomonas aeruginosa [20]) was “Active” and the Activity (Staphylococcus aureus [21]) was “Active”. For the same compound, the Activity (Staphylococcus aureus [22]) was “Active”, the Activity [23] was “Active” and the inhibition (Staphylococcus aureus [24]) was “Active”. For the same compound, the inhibition (Pseudomonas aeruginosa [25]) was “Active”, the Activity (Pseudomonas aeruginosa [26]) was “Active” and the Activity (Pseudomonas aeruginosa [27]) was “Active”. The Activity (Pseudomonas aeruginosa [28]) was “Active”, the Activity (Staphylococcus aureus [29]) was “Active” and the Activity (Pseudomonas aeruginosa [30]) was “Active”. For the same compound, the Activity (Staphylococcus aureus [31]) was “Active”, the Activity (Escherichia coli [32]) was “Active” and the hemolysis at 1 h, 100 µM [33] was 1.79%.
